Assay results published in ChEMBL document CHEMBL1177854, “Synthesis of bile acid derivatives and in vitro cytotoxic activity with pro-apoptotic process on multiple myeloma (KMS-11), glioblastoma multiforme (GBM), and colonic carcinoma (HCT-116) human cell lines” (Eur J Med Chem, 2010).
Active and inactive are the calls of the source. The calls are words filed in the database; no cut-off is given here.

Tests used:
[1] = Cytotoxicity against human KMS11 cells after 24 hrs by neutral red uptake assay; type: functional, cell-based; conditions: KMS-11, 24 h
Procedure, shortened: (§1)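 GBM-12 (brain tumour line), KMS-11 myeloma or HCT-116 colon carcinoma cells exposed to compound for 24 h; viability read by neutral red uptake. IC50 taken from dose-response curves; mean of three experiments ± standard error.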

GBM [2] = experiment: Cytotoxicity against human GBM cells after 24 hrs by neutral red uptake assay; type: functional, cell-based; procedure, shortened: as §1
HCT-116 [3] = experiment: Cytotoxicity against human HCT116 cells after 24 hrs by neutral red uptake assay; type: functional, cell-based; conditions: HCT-116, 24 h; procedure, shortened: as §1
[4] = Lipophilicity, log P of the compound; type: physicochemical; conditions: octanol/water
Procedure, shortened: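 Log P calculated in silico with the ALogP program; not measured experimentally.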

KMS-11 [5] = experiment: Induction of apoptosis in human KMS11 cells assessed as apoptotic nuclei at 20 uM after 24 hrs by microscopy relative to control; type: functional
GBM [6] = experiment: Induction of apoptosis in human GBM cells assessed as dead cells at 20 uM after 24 hrs using annexin V stain by FACSCalibur flow cytometry; type: functional
KMS-11 [7] = experiment: Induction of apoptosis in human KMS11 cells assessed as DNA fragmentation after 48 hrs; type: functional, cell-based
Procedure, shortened: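 KMS-11 cultures treated for 48 h; culture supernatants run on agarose gel electrophoresis against a 100 bp DNA ladder to detect DNA fragmentation.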

KMS-11 [8] = experiment: Induction of apoptosis in human KMS11 cells assessed as dead cells at 20 uM after 24 hrs using annexin V stain by FACSCalibur flow cytometry; type: functional
Procedure, shortened: (§2)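 Cells were exposed to compound for 24 h alongside untreated control cultures. They were then labelled with FITC-conjugated annexin V to mark early apoptosis. The percentage of apoptotic cells was read by flow cytometry.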

KMS-11 [9] = experiment: Induction of apoptosis in human KMS11 cells assessed as apoptotic nuclei at 10 uM after 24 hrs by microscopy relative to control; type: functional
KMS-11 [10] = experiment: Induction of apoptosis in human KMS11 cells assessed as apoptotic nuclei at 40 uM after 24 hrs by microscopy relative to control; type: functional
HCT-116 [11] = experiment: Induction of apoptosis in human HCT116 cells assessed as dead cells at 20 uM after 24 hrs using annexin V stain by FACSCalibur flow cytometry; type: functional; procedure, shortened: as §2

logP ([4]; read-out: logP)	Compound	IC50 [1]	IC50 (GBM [2])	IC50 (HCT-116 [3])	logP [4]	Activity (KMS-11 [5])	Activity (GBM [6])	Activity (KMS-11 [7])	Activity (KMS-11 [8])	Activity (KMS-11 [9])	Activity (KMS-11 [10])	Activity (HCT-116 [11])
5.81	C[C@H](CCC(=O)N1CCN(C/C=C/c2ccccc2)CC1)[C@H]1CC[C@H]2[C@@H]3[C@H](O)C[C@@H]4C[C@H](O)CC[C@]4(C)[C@H]3CC[C@]12C	8.5 µM	16.5 µM	18.5 µM								
3.26	C[C@H](CCC(=O)NN1CCN(C)CC1)[C@H]1CC[C@H]2[C@@H]3[C@@H](O)C[C@@H]4C[C@H](O)CC[C@]4(C)[C@H]3CC[C@]12C	> 50 µM	> 50 µM	> 50 µM								
2.16	C[C@H](CCC(=O)NN1CCN(C)CC1)[C@H]1CC[C@H]2[C@@H]3[C@H](O)C[C@@H]4C[C@H](O)CC[C@]4(C)[C@H]3C[C@H](O)[C@]12C	> 50 µM	> 50 µM	> 50 µM								
3.26	C[C@H](CCC(=O)NN1CCN(C)CC1)[C@H]1CC[C@H]2[C@@H]3[C@H](O)C[C@@H]4C[C@H](O)CC[C@]4(C)[C@H]3CC[C@]12C	≥ 50 µM	≥ 50 µM	> 50 µM								

More lines, now with the values behind:

Compound	logP ([4]; read-out: logP)	IC50 [1]	IC50 (GBM [2])	IC50 (HCT-116 [3])	logP [4]	Activity (KMS-11 [5])	Activity (GBM [6])	Activity (KMS-11 [7])	Activity (KMS-11 [8])	Activity (KMS-11 [9])	Activity (KMS-11 [10])	Activity (HCT-116 [11])
C[C@H](CCC(=O)N1CCN(C/C=C/c2ccccc2)CC1)[C@H]1CC[C@H]2[C@@H]3[C@H](O)C[C@@H]4C[C@H](O)CC[C@]4(C)[C@H]3C[C@H](O)[C@]12C	4.71	> 50 µM	> 50 µM	> 50 µM								
C[C@H](CCC(=O)O)[C@H]1CC[C@H]2[C@@H]3[C@H](O)C[C@@H]4C[C@H](O)CC[C@]4(C)[C@H]3C[C@H](O)[C@]12C [CHOLIC ACID]		> 50 µM	> 50 µM	> 50 µM	2.912							
C[C@H](CCC(=O)O)[C@H]1CC[C@H]2[C@@H]3[C@@H](O)C[C@@H]4C[C@H](O)CC[C@]4(C)[C@H]3CC[C@]12C [URSODIOL]		> 50 µM	> 50 µM	> 50 µM	4.014							
C[C@H](CCC(=O)O)[C@H]1CC[C@H]2[C@@H]3[C@H](O)C[C@@H]4C[C@H](O)CC[C@]4(C)[C@H]3CC[C@]12C [CHENODIOL]		> 50 µM	> 50 µM	> 50 µM	4.014							
C[C@H](CCC(=O)N1CCN(C/C=C/c2ccccc2)CC1)[C@H]1CC[C@H]2[C@@H]3[C@@H](O)C[C@@H]4C[C@H](O)CC[C@]4(C)[C@H]3CC[C@]12C	5.81	28.1 µM	24.7 µM	31.4 µM		59%	78%	Active	96%	84%	35%	45%
